Experimental data reported in the EternaBench riboswitch data.

System: MS2 coat protein
Assay: apparent Kd, MS2 coat protein; higher = weaker binding; RNA-MaP array; FMN 200 µM where present
Method in brief: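 Green signal from SNAP-549-labelled MS2 coat protein was normalised to red-channel RNA signal and to the median Fmax of control clusters. The protein was titrated from 0.7 or 1.5 nM, doubling to 3 µM, without and then with constant ligand, over designs transcribed by stalled E. coli RNA polymerase on Illumina sequencing-chip clusters, in 100 mM Tris-HCl pH 7.5, 80 mM KCl, 4 mM MgCl2, BSA, DTT, yeast tRNA and Tween-20. The apparent Kd is the median of filtered per-cluster binding-curve fits.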

[1] = designed as: ON switch for flavin mononucleotide, no ligand
[2] = ligand present: flavin mononucleotide, designed as: ON switch for flavin mononucleotide
[3] = designed as: OFF switch for flavin mononucleotide, no ligand
[4] = ligand present: flavin mononucleotide, designed as: OFF switch for flavin mononucleotide

Row | Sequence | apparent Kd [1] [nM] | apparent Kd [2] [nM] | apparent Kd [3] [nM] | apparent Kd [4] [nM]
1 | UUGGUUGUCGUAGGAUAUGGAGGAUAUUCCUACAUGAGGAUCACCCAUGUUCGCAUGGAAGAAGGCCAGAAGGACGAUGACCAU | 10.4 | 4.38 | – | –
2 | GGACGUCACAUGAACAUGAGGAUCACCCAUGUAAAUUCUCAUGAGGAUAUGGAUCCUAAUUGGAUCCAGAAGGCGUGGACGUCC | 1030 | 415 | – | –
3 | GUACUGUAGUGAGGAUAUACGAGAACGAUAGUUCGGCGAUCCAUAUAUACAUGAGGAUCACCCAUGUAGAAGGCACUUCAGUAC | – | – | 9.3 | 108
4 | GGAUUACAUGAGGAUCACCCAUGUGAGGAUAUCGAUGUCCUCAAUCCCGUGCGGGACUCGAGAAGGCACUUGGA | – | – | 63 | 48.8
5 | CUUCUGUCAGGAUAUGCGAAUCACCACUGGGUCAGUGGUGAGCAGAAGGGACAUGAGGAUCACCCAUGUAAAGU | – | – | 36.3 | 169
6 | GCGAAGAUAGCAGGAUAUAUGUUUCCUACAUGAGGAUCACCCAUGUAGGUGAUCAGCCGAGAAAAGUAGAAGGGCUAUCUUUGC | 16.5 | 13.7 | – | –
7 | CGAGUGUAAGGAUAUUCGGCGCCAGGGAACAACCUAGCGUAGAAGAAGGUACAUGAGGAUCACCCAUGUGGUUA | – | – | 269 | 22.4
8 | ACGUUUUAUGCAGGAUAUUGACAUAUAUUUAAACAAGAAGGGCAUUACAUGAGGAUCACCCAUGUUAUCAUGGUAUUUAAGUUC | – | – | 64.1 | 63.2
9 | AGAGGUCUCUGUGAUAACGGUACGAAGGAUAUGCAUGGAUGGGCCGAGACAUGAGGAUCACCCAUGUAGAAGGUCGAUGCGCGU | – | – | 51 | 65.7
10 | AGAAAACAUGAGGAUCACCCAUGUAGAAAUAUGGGAGGAUAUACAAAGACGAAAGUCAGAGUAGAAGGCCUAAAAA | 65.2 | 17.6 | – | –
11 | UGUUUGCGGCAGGAUAUCCAUCCGCGGUGUGGUGGAGAAGGGCUGACAUGAGGAUCACCCAUGUGCGUCCUGUA | – | – | 19.4 | 27.5
12 | UUGAGGUAGGAGAAGGACAGAGGCGGAAACACAAACAUGAGGAUCACCCAUGUAGGAUAUCCUAACUAACGAGAAUACCUCAAG | – | – | 6.36 | 6.89
13 | AAUUGGAUGCAGAAGGCAUGGACGACUCGUCACAUUAACAUGAGGAUCACCCAUGUGAAAACACAUGAGGAUAUGCAUCCUAAA | 17.5 | 6.41 | – | –
14 | GUCAUUGACAAGAAGGCAAACAUGAGGAUCACCCAUGUUCUGCAUGUAUAUUGAGGAUAUUGCCAAUGCAUGUGGAUCACCCAA | – | – | 6.92 | 11
15 | AAAUCAGCAGGAUAUGCGAUGUUAUGCUAGAUAGCGGGACCACAUGAGGAUCACCCAUGUAGAAGGGCUAGAUA | – | – | 34.9 | 16.8
16 | GCGGAACAUGAGGAUCACCCAUGUAUCCCAAAUAUGGACUCACAGGAUAUCCCGAGUUGCCAGUGGGAGAAGGGUGACUCCAGA | 14.2 | 6.55 | – | –
17 | CGGAGGUCAGGAUAUGCAUGGCGGGACUUGCGUCGUGGCGUGCAGAAGGGACAUGAGGAUCACCCAUGUGGAGU | – | – | 147 | 216
18 | GUCAGCUCGUGAGGAUAUACAUGUGCUGGAAACAGCACUAUUGUGUUCACAUGAGGAUCACCCAUGUAGAAGGCACGAGCUGAU | – | – | 18.2 | 85.6
19 | UUUGAAUUGCAAGGAUAUCUUAUUUAGAUUUUAAGAGAAGGUGCUUUACAGUUACAUGAGGAUCACCCAUGUCUUUCUUUUUAU | 24.8 | 20 | – | –
20 | UGUUGAUAGCAGAAGGACAUGAGGAUCACCCAUGUAAGGAUACAAAUAUAUGUAGGAUAUGCUAUUGACUAAGAGUGAGCGUUC | – | – | 8.55 | 18.9
21 | UUCUUCUGAGGAUAUACAUAGAUUUACAUGAGGAUCACCCAUGUUCCUCUAUGUAUAAAUGUAGAAGGCAGAAGUU | – | – | 16.9 | 91.2
22 | ACUUAUUGAGGAUAUACAGAAAAUUACAUGAGGAUCACCCAUGUUCUUCAAUGUAUAUAUGUAGAAGGCAGAAUAG | – | – | 14.4 | 27.6
23 | GACAUGGUCCAGAAGGGCUAUUUAUUUAAGUAUUAUUUAGAACAGCAUAGCAGGAUAUGGCUAACAUGAGGAUCACCCAUGUUC | 18.8 | 11.6 | – | –
24 | CUUUUGUGAGGAUAUUAGUAGUAAAUAAAUAAAAUUUCUACUGAGAAGGCACAUGAGGAUCACCCAUGUUCCUC | – | – | 31.9 | 182
25 | GGAUAGGACAGAGGAUAUACGUGCUAGAGAUACUAGCAAAAUUUCCUCACAUGAGGAUCACCCAUGUAGAAGGCUGGCCUAUCG | – | – | 14.1 | 379
26 | CCGAUUAGCACAGGAUAUGGGAAUUCGUAGUUUCCAGAAGGGUGAGCCAAUACAUGAGGAUCACCCAUGUGCGGUAGGUCGGGA | 30.5 | 80 | – | –
27 | UUACUAUUACAGAAGGUUAAAUAAUAUAUAAAUGAAGGAUAUGUAACAUGAGGAUCACCCAUGUUUCACCCAUAUGAGGAUCAC | – | – | 8.49 | 7.99
